Experimental findings from ChEMBL document CHEMBL4396943, “The tetrahydroxanthone-dimer phomoxanthone A is a strong inducer of apoptosis in cisplatin-resistant solid cancer cells” (Bioorg Med Chem, 2019) are described below.

The test system of one test is CAL-27. Nature of the test: Potency index, ratio of cisplatin IC50 to compound IC50 for antiproliferative activity in human CAL27 cells assessed as reduction in cell viability incubated for 72 hrs by MTT assay. Format: functional. The method in brief: (§1)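 Cells seeded in 96-well plates overnight, exposed 72 h to increasing concentrations. MTT (5 mg/ml) added for 15 min, formazan dissolved in DMSO, absorbance read at 544 nm with 690 nm background subtracted. IC50 is the concentration reducing signal by 50%. Three independent experiments in triplicate. CisR sublines made by weekly intermittent cisplatin exposure for 24–30 weeks.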
A general note: Tetrazolium assays rely on reduction of a dye to a coloured formazan, in cell work by metabolically active cells.

Test [1] deals with A2780cisR. Kind of test: Induction of apoptosis in human A2780cisR cells assessed as decrease in mitochondrial membrane potential at 1 uM incubated for 24 hrs by TMRE staining based flow cytometry. The class given is functional, cell-based. The method in brief: (§2)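 Cells seeded overnight; complete medium swapped for FBS-free medium just before treatment to avoid TMRE ester cleavage. Exposure to PXA for 1 h, 2 h or 24 h. TMRE staining 20 min, cells collected by trypsinisation, ΔΨm read by flow cytometry. Medium served as negative control, 20 µM CCCP as positive control. Mean ± SEM reported.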

For test [2], the system named is A2780. Nature of the test: Induction of apoptosis in human A2780 cells assessed as decrease in claspin expression at 5 uM incubated for 24 hrs by proteome profiler analysis. The class given is functional, cell-based. The essentials:
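A2780 cells treated 24 h with 5 µM, then apoptosis-related proteins read on an antibody array (Proteome Profiler human apoptosis array) per kit instructions.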

For test [3], the system named is J82. Nature of the test: Induction of apoptosis in cisplatin resistant human J82 cells assessed as depolarization of mitochondrial membrane potential incubated for 2 hrs by TMRE staining based flow cytometry. The class given is functional, cell-based. The method in brief: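 Cells seeded overnight; medium switched to FBS-free just before treatment to avoid TMRE ester cleavage. Exposure 1 h, 2 h or 24 h, then TMRE staining for 20 min. Cells trypsinized, centrifuged at 4 °C and read by flow cytometry. Medium as negative control, 20 µM CCCP as positive control. […]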

Test [4] relates to J82. Nature of the test: Ratio of IC50 for antiproliferative activity in human J82 cells to cisplatin-resistant human J82 cells assessed as reduction of cell viability incubated for 72 hrs by MTT assay. Format: functional. The method in brief:
as §1

In test [5] the test system is J82. Kind of test: Induction of apoptosis in cisplatin resistant human J82 cells assessed as depolarization of mitochondrial membrane potential at 5 to 10 uM incubated for 2 hrs by hoechst 33342 staining based fluorescence microscopy. The class given is functional. The essentials: (§3)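 J82CisR cells exposed 2 h, then labelled with TMRE and Hoechst 33342 for 20 min. TMRE signal imaged on a high-content fluorescence imaging platform. Untreated medium control and 20 µM CCCP positive control.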

In test [6] the test system is A2780cisR. Kind of test: Induction of apoptosis in human A2780cisR cells assessed as depolarization of mitochondrial membrane potential at 1 uM incubated for 1 hr by TMRE staining based flow cytometry. Format: functional. The method in brief: as §2
On the technique in general: In flow cytometry, cells or beads pass a laser one at a time.

In the next test the test system is HCT-116. Nature of the test: Potency index, ratio of cisplatin IC50 to compound IC50 for antiproliferative activity in human HCT116 cells assessed as reduction in cell viability incubated for 72 hrs by MTT assay. Format: functional. The method in brief:
as §1

Test [7] relates to J82. Kind of test: Induction of apoptosis in cisplatin resistant human J82 cells assessed as accumulation in subG1 phase at 5 uM incubated for 24 hrs by propidium iodide staining based flow cytometry relative to control. Format: functional. The essentials: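 Cells plated in 24-well plates (about 100,000/well) for one day, then treated 24 h. Where used, caspase inhibitor Q-VD-OPh (20 µM) was added 1 h before. Cells lysed in hypotonic buffer (0.1% sodium citrate, 0.1% Triton X-100, 100 µg/ml propidium iodide) overnight at 4 °C in the dark. Sub-G1 fraction read by flow cytometry. Medium control, cisplatin positive control.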

Test [8] deals with A2780. Nature of the test: Antiproliferative activity against human A2780 cells assessed as reduction in cell viability incubated for 72 hrs by MTT assay. The following applies: A2780, 72 h. Format: functional, cell-based. The method in brief: (§4)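 Cells seeded overnight in 96-well plates, then exposed to increasing concentrations (compound dissolved in DMSO, diluted in medium) for the stated time. MTT (5 mg/ml in PBS) added for 15 min, formazan dissolved in DMSO, absorbance read at 544 nm minus 690 nm background. IC50 = concentration giving 50% signal decrease. At least three independent experiments in triplicate.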

Test [9] deals with A2780cisR. Kind of test: Cell cycle arrest in human A2780cisR cells assessed as accumulation at G1 phase at 10 uM incubated for 24 hrs by propidium iodide staining based flow cytometry (reference value: 68.7%). The class given is functional. The method in brief: (§5)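 After 24 h exposure, cells washed in ice-cold PBS. About 2 million cells fixed in cold 70% ethanol at −20 °C for at least 24 h. Stained with 0.1% Triton X-100, 200 µg/ml RNase A and 20 µg/ml propidium iodide in PBS, 15 min at 37 °C in the dark. DNA content read by flow cytometry with doublet discrimination. Medium as untreated control, paclitaxel as G2/M control. Three independent experiments.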

Another test deals with K562. Nature of the test: Potency index, ratio of cisplatin IC50 to compound IC50 for antiproliferative activity in human K562 cells assessed as reduction in cell viability incubated for 72 hrs by MTT assay. Format: functional. The essentials: as §1
The subject of test [10] is J82. Kind of test: Induction of apoptosis in cisplatin resistant human J82 cells assessed as mitochondrial membrane potential at 1 uM incubated for 2 hrs by hoechst 33342 staining based fluorescence microscopy. Format: functional, cell-based. The method in brief: as §3
For test [11], the system named is A2780. Kind of test: Cell cycle arrest in human A2780 cells assessed as accumulation at G1 phase at 1 uM incubated for 24 hrs by propidium iodide staining based flow cytometry (reference value: 61.8%). Format: functional. The essentials: as §5
In test [12] the test system is A2780cisR. Nature of the test: Antiproliferative activity against human A2780cisR cells assessed as reduction in cell viability incubated for 72 hrs by MTT assay. Format: functional, cell-based. The method in brief: as §4
Test [13] in a line: Antiproliferative activity against human Cal27CisR cells assessed as reduction in cell viability incubated for 72 hrs by MTT assay. The class given is functional, cell-based. The method in brief: as §4

The source made the active and inactive calls. The rule behind the calls is not given here.

For `CC(=O)OC[C@]12Oc3c(-c4ccc(O)c5c4O[C@@]4(COC(C)=O)C(=C(O)C[C@@H](C)[C@H]4OC(C)=O)C5=O)ccc(O)c3C(=O)C1=C(O)C[C@@H](C)[C@H]2OC(C)=O` [PHOMOXANTHONE A], the “Ratio IC50” value in the test with CAL-27 was 2 - 10; in the test on J82 [4] it was 1.6; in the test on HCT-116 it was 2 - 10; with K562, 5. The outcome in the test on A2780cisR [1] and with A2780 [2] was Active. Also, the Activity result in the test on J82 [3] is “Dose-dependent effect”; in the test on J82 [5] it was 100%; with A2780cisR [6], 73%; in the test with J82 [7] it was 35%; in the test with A2780cisR [9], 81.1%; in the test on A2780 [11] it was 63.3%. Moreover, the IC50 was 2.75 µM in the test on J82 [3] (J82, 2 h); 0.58 µM with A2780 [8] (read-out: IC50); 0.575 µM in the test with A2780 [8] (read-out: pIC50 (converted)); 1.37 to 1.38 µM in the test on A2780cisR [12] (read-out: IC50); 1.38 µM in the test with A2780cisR [12] (read-out: pIC50 (converted)); 5.62 µM in test [13]. The outcome with J82 [10] was inactive.
